Source: BindingDB's records for doi:10.1021/jm0101702 (Abbott Laboratories, 2001)

Tests used:
[1] = target: T1, Vascular cell adhesion protein 1 (Homo sapiens, UniProt P19320); experiment: In vitro inhibitory potency compared to IL1-beta induced VCAM-1 expression in human endothelial cells (ELISA assay)
T1 sequence (P19320 whole entry): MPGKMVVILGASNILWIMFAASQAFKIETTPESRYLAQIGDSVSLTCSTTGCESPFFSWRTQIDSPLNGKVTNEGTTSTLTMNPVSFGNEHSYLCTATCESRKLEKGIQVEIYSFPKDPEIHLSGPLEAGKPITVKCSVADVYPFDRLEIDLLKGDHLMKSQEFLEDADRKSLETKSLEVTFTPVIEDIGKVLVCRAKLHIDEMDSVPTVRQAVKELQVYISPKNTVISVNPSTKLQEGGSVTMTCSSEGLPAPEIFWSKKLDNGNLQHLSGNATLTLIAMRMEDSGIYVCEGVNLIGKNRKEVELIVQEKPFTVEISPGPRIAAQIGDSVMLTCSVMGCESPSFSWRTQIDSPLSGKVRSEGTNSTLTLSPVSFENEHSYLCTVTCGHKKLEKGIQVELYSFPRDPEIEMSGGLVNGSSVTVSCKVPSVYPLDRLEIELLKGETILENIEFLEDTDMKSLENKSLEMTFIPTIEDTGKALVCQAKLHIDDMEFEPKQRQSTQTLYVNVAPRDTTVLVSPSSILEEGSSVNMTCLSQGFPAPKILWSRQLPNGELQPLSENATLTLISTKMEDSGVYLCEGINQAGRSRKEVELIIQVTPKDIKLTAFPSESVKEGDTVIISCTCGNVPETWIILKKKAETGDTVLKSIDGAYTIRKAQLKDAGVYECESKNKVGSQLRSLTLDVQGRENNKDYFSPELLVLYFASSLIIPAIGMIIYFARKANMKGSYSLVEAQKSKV
Procedure, shortened: (§1)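 Primary HUVECs seeded at 5 × 10^4 cells/mL in EBM/2% FBS with EGF, bovine brain extract and gentamicin. Compound added next day for 24 h at 37 °C, then inducer (IL-1β or PMA, level not stated) for 6 h at 37 °C. Whole-cell ELISA used mouse monoclonal anti-ICAM-1 or anti-VCAM-1, HRP donkey anti-mouse IgG and OPD, read at 490 nm. Run in triplicate.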

[2] = Inhibition of VCAM-1 in human endothelial cells
[3] = target: T1, Vascular cell adhesion protein 1; experiment: In vitro inhibitory potency compared to PMA induced VCAM-1 expression in human endothelial cells (ELISA assay); procedure, shortened: as §1
[4] = target: T1, Vascular cell adhesion protein 1; experiment: Inhibition of VCAM-1 in human endothelial cells
Procedure, shortened: (§2)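 Whole-cell ELISA on primary HUVECs plated at 5 × 10^4 cells/mL in EBM/2% FBS with growth supplements. Compound preincubated 24 h at 37 °C, then inducer added (TNFα at 5 ng/mL final, or IL-1β or PMA in its place) for 6 h at 37 °C. Mouse monoclonal anti-E-selectin, anti-ICAM-1 or anti-VCAM-1 was applied overnight at 4 °C, then HRP anti-mouse IgG. Detection with OPD, A490. Triplicate assays.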

[5] = target: T1, Vascular cell adhesion protein 1; experiment: In vitro inhibitory potency compared to TNF-alpha induced VCAM-1 in human endothelial cells (ELISA assay); procedure, shortened: as §2
[6] = target: T1, Vascular cell adhesion protein 1; experiment: In vitro inhibitory potency compared to IL1-beta induced VCAM-1 in human endothelial cells (ELISA assay); procedure, shortened: as §2
[7] = target: T1, Vascular cell adhesion protein 1; experiment: In vitro inhibitory potency compared to PMA induced VCAM-1 in human endothelial cells (ELISA assay); procedure, shortened: as §2

IC50 [4]	IC50 [5]	IC50 [6]	IC50 [7]	SMILES	IC50 [1]	IC50 [2]	IC50 [3]
				CNC(=O)c1cc2c(Oc3ccc(Cl)cc3)cncc2s1 [4-(4-Chloro-phenoxy)-thieno[2,3-c]pyridine-2-carboxylic acid methylamide]	70 nM	> 1000 nM	200 nM
> 1000 nM				Cc1ccc(Sc2cncc3sc(C(N)=O)cc23)cc1 [4-p-Tolylsulfanyl-thieno[2,3-c]pyridine-2-carboxylic acid amide]			
	30 nM	20 nM	20 nM	CNC(=O)c1cc2c(Oc3ccc(COCCOCCOC)cc3)cncc2s1 [4-{4-[2-(2-Methoxy-ethoxy)-ethoxymethyl]-phenoxy}-thieno[2,3-c]pyridine-2-carboxylic acid methylamide]		120 nM	
